Laboratory results as given in ChEMBL document CHEMBL1629686, “Substrate selectivity and a novel role in inhibitor discrimination by residue 237 in the KPC-2 beta-lactamase” (Antimicrob Agents Chemother, 2010).
Converted amounts (≈) assume the structure as drawn.

What was measured:
[1] = Inhibition of Klebsiella pneumoniae 1534 beta-lactamase KPC-2 T237S mutant by competitive assay
Method in brief: (§1)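 Direct competition assay at steady state with purified enzyme at 10 nM. Inhibitor was varied from 5 μM to 5 mM, with nitrocefin 100 μM final as reporter substrate. 1/v0 was plotted against [I], and Ki(observed) was taken as y-intercept divided by slope. This was corrected by 1 + [S]/Km(nitrocefin).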

Klebsiella pneumoniae [2] = test: Ratio of Ki for Klebsiella pneumoniae 1534 beta-lactamase KPC-2 T237A mutant to Ki for wild type Klebsiella pneumoniae beta-lactamase KPC-2 by competitive assay
Klebsiella pneumoniae [3] = test: Ratio of Ki for Klebsiella pneumoniae 1534 beta-lactamase KPC-2 T237S mutant to Ki for Klebsiella pneumoniae wild type beta-lactamase KPC-2 by competitive assay; method in brief: as §1
[4] = Inhibition of Klebsiella pneumoniae 1534 beta-lactamase KPC-2 T237A mutant by competitive assay; method in brief: as §1
Escherichia coli [5] = test: Antimicrobial activity against Escherichia coli DH10B harboring beta-lactamase KPC-2 T237N mutant by agar dilution method; assay type: functional; conditions: K-12 DH10B
Method in brief: (§2)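 LB agar dilution MICs followed CLSI criteria, with inocula applied by Steers replicator. […] Piperacillin-tazobactam was tested at an 8:1 ratio. Wild-type and mutant blaKPC-2 were carried on pBC SK(+), or wild type on pBR322-catI, in E. coli DH10B.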

Escherichia coli [6] = test: Antimicrobial activity against Escherichia coli DH10B harboring plasmid pBR322-catI carrying beta-lactamase KPC-2 by agar dilution method; assay type: functional; conditions: K-12 DH10B; method in brief: as §2
Escherichia coli [7] = test: Antimicrobial activity against Escherichia coli DH10B harboring beta-lactamase KPC-2 T237P mutant by agar dilution method; assay type: functional; conditions: K-12 DH10B; method in brief: as §2
Escherichia coli [8] = test: Antimicrobial activity against Escherichia coli DH10B harboring beta-lactamase KPC-2 T237M mutant by agar dilution method; assay type: functional; conditions: K-12 DH10B; method in brief: as §2
Escherichia coli [9] = test: Antimicrobial activity against Escherichia coli DH10B harboring beta-lactamase KPC-2 T237G mutant by agar dilution method; assay type: functional; conditions: K-12 DH10B; method in brief: as §2
Escherichia coli [10] = test: Antimicrobial activity against Escherichia coli DH10B harboring beta-lactamase KPC-2 T237F mutant by agar dilution method; assay type: functional; conditions: K-12 DH10B; method in brief: as §2
Escherichia coli [11] = test: Antimicrobial activity against Escherichia coli DH10B by agar dilution method; assay type: functional; conditions: K-12 DH10B; method in brief: as §2
Escherichia coli [12] = test: Antimicrobial activity against Escherichia coli DH10B harboring plasmid […] by agar dilution method; assay type: functional; conditions: K-12 DH10B; method in brief: as §2
Escherichia coli [13] = test: Antimicrobial activity against Escherichia coli DH10B harboring beta-lactamase KPC-2 T237V mutant by agar dilution method; assay type: functional; conditions: K-12 DH10B; method in brief: as §2
Escherichia coli [14] = test: Antimicrobial activity against Escherichia coli DH10B harboring beta-lactamase KPC-2 T237R mutant by agar dilution method; assay type: functional; conditions: K-12 DH10B; method in brief: as §2
Escherichia coli [15] = test: Antimicrobial activity against Escherichia coli DH10B harboring beta-lactamase KPC-2 T237S mutant by agar dilution method; assay type: functional; conditions: K-12 DH10B; method in brief: as §2
Escherichia coli [16] = test: Antimicrobial activity against Escherichia coli DH10B harboring beta-lactamase KPC-2 T237E mutant by agar dilution method; assay type: functional; conditions: K-12 DH10B; method in brief: as §2
Escherichia coli [17] = test: Antimicrobial activity against Escherichia coli DH10B harboring beta-lactamase KPC-2 T237W mutant by agar dilution method; assay type: functional; conditions: K-12 DH10B; method in brief: as §2
Escherichia coli [18] = test: Antimicrobial activity against Escherichia coli DH10B harboring beta-lactamase KPC-2 T237D mutant by agar dilution method; assay type: functional; conditions: K-12 DH10B; method in brief: as §2
Escherichia coli [19] = test: Antimicrobial activity against Escherichia coli DH10B harboring beta-lactamase KPC-2 T237Q mutant by agar dilution method; assay type: functional; conditions: K-12 DH10B; method in brief: as §2
Klebsiella pneumoniae [20] = test: Antimicrobial activity against Klebsiella pneumoniae 1534 expressing beta-lactamase KPC-2 by agar dilution method; assay type: functional
Method in brief: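 MICs were determined by LB agar dilution following CLSI criteria, with a Steers replicator. […] Piperacillin-tazobactam was kept at an 8:1 ratio.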

Escherichia coli [21] = test: Antimicrobial activity against Escherichia coli DH10B harboring beta-lactamase KPC-2 T237Y mutant by agar dilution method; assay type: functional; conditions: K-12 DH10B; method in brief: as §2
Escherichia coli [22] = test: Antimicrobial activity against Escherichia coli DH10B harboring beta-lactamase KPC-2 T237C mutant by agar dilution method; assay type: functional; conditions: K-12 DH10B; method in brief: as §2
Escherichia coli [23] = test: Antimicrobial activity against Escherichia coli DH10B harboring beta-lactamase KPC-2 T237A mutant by agar dilution method; assay type: functional; conditions: K-12 DH10B; method in brief: as §2
Escherichia coli [24] = test: Antimicrobial activity against Escherichia coli DH10B harboring plasmid pBC SK(+) carrying wild type beta-lactamase KPC-2 by agar dilution method; assay type: functional; conditions: K-12 DH10B; method in brief: as §2
Escherichia coli [25] = test: Antimicrobial activity against Escherichia coli DH10B harboring beta-lactamase KPC-2 T237K mutant by agar dilution method; assay type: functional; conditions: K-12 DH10B; method in brief: as §2
Escherichia coli [26] = test: Antimicrobial activity against Escherichia coli DH10B harboring beta-lactamase KPC-2 T237I mutant by agar dilution method; assay type: functional; conditions: K-12 DH10B; method in brief: as §2
Escherichia coli [27] = test: Antimicrobial activity against Escherichia coli DH10B harboring beta-lactamase KPC-2 T237L mutant by agar dilution method; assay type: functional; conditions: K-12 DH10B; method in brief: as §2
Escherichia coli [28] = test: Antimicrobial activity against Escherichia coli DH10B harboring beta-lactamase KPC-2 T237H mutant by agar dilution method; assay type: functional; conditions: K-12 DH10B; method in brief: as §2
Klebsiella pneumoniae [29] = test: Selectivity index, Ratio of Kcat/Km for Klebsiella pneumoniae 1534 beta-lactamase KPC-2 T237S mutant to ratio of Kcat/Km for Klebsiella pneumoniae 1534 beta-lactamase KPC-2 by spectrophotometric analysis
Method in brief: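 Kinetics used purified enzymes in 10 mM PBS, pH 7.4, room temperature, with 10 nM enzyme and substrate in excess. Km and Vmax came from a Michaelis-Menten fit. kcat/Km of the variant was compared with wild type as ΔΔG = −RT ln of the kcat/Km ratio.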

Klebsiella pneumoniae [30] = test: Ratio of Kcat/Km for Klebsiella pneumoniae 1534 beta-lactamase KPC-2 T237S mutant by spectrophotometric analysis
Method in brief: (§3)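 Purified KPC-2 variant enzymes (periplasmic lysate from E. coli, preparative isoelectric focusing). Hydrolysis followed by diode-array spectrophotometry in 10 mM PBS, pH 7.4, room temperature. Enzyme at 10 nM with substrate in molar excess for pseudo-first-order conditions. Vmax and Km came from a nonlinear least-squares Michaelis-Menten fit.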

Klebsiella pneumoniae [31] = test: Activity of Klebsiella pneumoniae 1534 beta-lactamase KPC-2 T237S mutant by spectrophotometric analysis; method in brief: as §3
Klebsiella pneumoniae [32] = test: Activity of Klebsiella pneumoniae 1534 beta-lactamase KPC-2 T237A mutant by spectrophotometric analysis; method in brief: as §3

## C[C@]1(Cn2ccnn2)[C@H](C(=O)O)N2C(=O)C[C@H]2S1(=O)=O [TAZOBACTAM]
[1]
  Ki: 53 µM
Klebsiella pneumoniae [2]
  fold change (FC): 2.2
Klebsiella pneumoniae [3]
  fold change (FC): 1.7
[4]
  Ki: 174 µM

## C[C@@H](O)[C@H]1C(=O)N2C(C(=O)O)=C(S[C@@H]3CN[C@H](C(=O)Nc4cccc(C(=O)O)c4)C3)[C@H](C)[C@H]12
Escherichia coli [5]
  MIC: 0.06 µg/mL (≈ 0.126 µM)
Escherichia coli [6]
  MIC: 2 µg/mL (≈ 4.21 µM)
Escherichia coli [7]
  MIC: 0.06 µg/mL (≈ 0.126 µM)
Escherichia coli [8]
  MIC: 0.06 µg/mL (≈ 0.126 µM)
Escherichia coli [9]
  MIC: 0.06 µg/mL (≈ 0.126 µM)
Escherichia coli [10]
  MIC: 0.06 µg/mL (≈ 0.126 µM)
Escherichia coli [11]
  MIC: 0.06 µg/mL (≈ 0.126 µM)
Escherichia coli [12]
  MIC: 0.06 µg/mL (≈ 0.126 µM)
Escherichia coli [13]
  MIC: 0.06 µg/mL (≈ 0.126 µM)
Escherichia coli [14]
  MIC: 0.06 µg/mL (≈ 0.126 µM)
Escherichia coli [15]
  MIC: 0.5 µg/mL (≈ 1.05 µM)
Escherichia coli [16]
  MIC: 0.06 µg/mL (≈ 0.126 µM)
Escherichia coli [17]
  MIC: 0.06 µg/mL (≈ 0.126 µM)
Escherichia coli [18]
  MIC: 0.06 µg/mL (≈ 0.126 µM)
Escherichia coli [19]
  MIC: 0.06 µg/mL (≈ 0.126 µM)
Klebsiella pneumoniae [20]
  MIC: 8 µg/mL (≈ 16.8 µM)
Escherichia coli [21]
  MIC: 0.06 µg/mL (≈ 0.126 µM)
Escherichia coli [22]
  MIC: 0.06 µg/mL (≈ 0.126 µM)
Escherichia coli [23]
  MIC: 0.06 µg/mL (≈ 0.126 µM)
Escherichia coli [24]
  MIC: 0.25 µg/mL (≈ 0.526 µM)
Escherichia coli [25]
  MIC: 0.06 µg/mL (≈ 0.126 µM)
Escherichia coli [26]
  MIC: 0.06 µg/mL (≈ 0.126 µM)
Escherichia coli [27]
  MIC: 0.06 µg/mL (≈ 0.126 µM)
Escherichia coli [28]
  MIC: 0.06 µg/mL (≈ 0.126 µM)

## CO/N=C(\C(=O)N[C@@H]1C(=O)N2C(C(=O)O)=C(COC(C)=O)CS[C@H]12)c1csc(N)n1 [CEFOTAXIME]
Escherichia coli [5]
  MIC: 0.06 µg/mL (≈ 0.132 µM)
Klebsiella pneumoniae [29]
  fold change (FC): 2.7
Escherichia coli [6]
  MIC: 8 µg/mL (≈ 17.6 µM)
Escherichia coli [7]
  MIC: 0.06 µg/mL (≈ 0.132 µM)
Escherichia coli [8]
  MIC: 0.06 µg/mL (≈ 0.132 µM)
Escherichia coli [9]
  MIC: 0.06 µg/mL (≈ 0.132 µM)
Escherichia coli [10]
  MIC: 0.06 µg/mL (≈ 0.132 µM)
Escherichia coli [11]
  MIC: 0.06 µg/mL (≈ 0.132 µM)
Escherichia coli [12]
  MIC: 0.06 µg/mL (≈ 0.132 µM)
Escherichia coli [13]
  MIC: 0.06 µg/mL (≈ 0.132 µM)
Escherichia coli [14]
  MIC: 0.06 µg/mL (≈ 0.132 µM)
Escherichia coli [15]
  MIC: 1 µg/mL (≈ 2.2 µM)
Klebsiella pneumoniae [30]
  kcat/Km: 260000 M⁻¹ s⁻¹
Escherichia coli [16]
  MIC: 0.06 µg/mL (≈ 0.132 µM)
Escherichia coli [17]
  MIC: 0.06 µg/mL (≈ 0.132 µM)
Escherichia coli [18]
  MIC: 0.125 µg/mL (≈ 0.274 µM)
Escherichia coli [19]
  MIC: 0.06 µg/mL (≈ 0.132 µM)
Klebsiella pneumoniae [20]
  MIC: 16 µg/mL (≈ 35.1 µM)
Escherichia coli [21]
  MIC: 0.06 µg/mL (≈ 0.132 µM)
Klebsiella pneumoniae [31]
  Km: 168 µM
  kcat: 43 s⁻¹
Escherichia coli [22]
  MIC: 0.06 µg/mL (≈ 0.132 µM)
Escherichia coli [23]
  MIC: 0.06 µg/mL (≈ 0.132 µM)
Escherichia coli [24]
  MIC: 2 µg/mL (≈ 4.39 µM)
Escherichia coli [25]
  MIC: 0.06 µg/mL (≈ 0.132 µM)
Escherichia coli [26]
  MIC: 0.06 µg/mL (≈ 0.132 µM)
Escherichia coli [27]
  MIC: 0.06 µg/mL (≈ 0.132 µM)
Klebsiella pneumoniae [32]
  kcat: < 0.1 s⁻¹
Escherichia coli [28]
  MIC: 0.06 µg/mL (≈ 0.132 µM)

## CC1(C)[C@H](C(=O)O)N2C(=O)C[C@H]2S1(=O)=O [SULBACTAM]
[1]
  Ki: 97 µM
Klebsiella pneumoniae [2]
  fold change (FC): 4.2
Klebsiella pneumoniae [3]
  fold change (FC): 1.7
[4]
  Ki: 703 µM
